# Reference: ChEMBL document CHEMBL1833921, “Synthesis and biological evaluation of phenstatin metabolites” (Bioorg Med Chem, 2011)
# Columns and labels:
# [1] = system: HL-60; assay: Cytotoxicity against human HL60 cells after 48 hrs by sulforhodamine B assay; type: functional; conditions: HL-60, 48 h
# [2] = Inhibition of bovine brain tubulin polymerization after 30 mins by turbidimetry analysis; parameters: species or system Bos taurus
# Summary of the method: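 Lyophilized bovine brain tubulin (97%) reconstituted to 5 mg/mL in 80 mM PIPES pH 6.9, 2 mM MgCl₂, 0.5 mM EGTA, 1.0 mM GTP and 5% glycerol. Compound in DMSO was added to this solution in a quartz cuvette at 0 °C. Assembly was followed as the rise in absorbance at 340 nm at 37 °C. IC₅₀ is the molar concentration halving the extent of assembly after 30 min.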
# [3] = system: HT-29; assay: Cytotoxicity against human HT29 cells after 48 hrs by sulforhodamine B assay; type: functional; conditions: HT-29, 48 h
# [4] = system: A549; assay: Cytotoxicity against human A549 cells after 48 hrs by sulforhodamine B assay; type: functional; conditions: A549, 48 h
# [5] = system: MCF7; assay: Cytotoxicity against human MCF7 cells after 48 hrs by sulforhodamine B assay; type: functional; conditions: MCF7, 48 h
# [6] = system: DU-145; assay: Cytotoxicity against human DU145 cells after 48 hrs by sulforhodamine B assay; type: functional; conditions: DU-145, 48 h
# [7] = system: MDA-MB-435; assay: Cytotoxicity against human MDA-MB-435 cells after 48 hrs by sulforhodamine B assay; type: functional; conditions: MDA-MB-435, 48 h
# [8] = system: SF-295; assay: Cytotoxicity against human SF295 cells after 48 hrs by sulforhodamine B assay; type: functional; conditions: SF-295, 48 h
# [9] = system: OVCAR-3; assay: Cytotoxicity against human OVCAR3 cells after 48 hrs by sulforhodamine B assay; type: functional; conditions: OVCAR-3, 48 h
# [10] = system: A498; assay: Cytotoxicity against human A498 cells after 48 hrs by sulforhodamine B assay; type: functional; conditions: A498, 48 h
# [11] = system: SF-539; assay: Cytotoxicity against human SF539 cells after 48 hrs by sulforhodamine B assay; type: functional; conditions: SF-539, 48 h
# [12] = system: OVCAR-5; assay: Cytotoxicity against human OVCAR5 cells after 48 hrs by sulforhodamine B assay; type: functional; conditions: OVCAR-5, 48 h
# [13] = system: COLO 205; assay: Cytotoxicity against human COLO205 cells after 48 hrs by sulforhodamine B assay; type: functional; conditions: COLO 205, 48 h
# [14] = system: HCT-116; assay: Cytotoxicity against human HCT116 cells after 48 hrs by sulforhodamine B assay; type: functional; conditions: HCT-116, 48 h
# [15] = system: NCI-H522; assay: Cytotoxicity against human NCI-H522 cells after 48 hrs by sulforhodamine B assay; type: functional; conditions: NCI-H522, 48 h
# [16] = system: HCC 2998; assay: Cytotoxicity against human HCC2998 cells after 48 hrs by sulforhodamine B assay; type: functional; conditions: HCC 2998, 48 h
# [17] = system: K562; assay: Cytotoxicity against human K562 cells after 48 hrs by sulforhodamine B assay; type: functional; conditions: K562, 48 h
# [18] = system: SK-MEL-2; assay: Cytotoxicity against human SK-MEL-2 cells after 48 hrs by sulforhodamine B assay; type: functional; conditions: SK-MEL-2, 48 h
# [19] = system: KM12; assay: Cytotoxicity against human KM12 cells after 48 hrs by sulforhodamine B assay; type: functional; conditions: KM12, 48 h
# [20] = system: M14; assay: Cytotoxicity against human M14 cells after 48 hrs by sulforhodamine B assay; type: functional; conditions: M14, 48 h
# [21] = system: NCI-H322M; assay: Cytotoxicity against human NCI-H322M cells after 48 hrs by sulforhodamine B assay; type: functional
# [22] = system: SK-OV-3; assay: Cytotoxicity against human SKOV3 cells after 48 hrs by sulforhodamine B assay; type: functional; conditions: SK-OV-3, 48 h
# [23] = system: Hs-578T; assay: Cytotoxicity against human HS578T cells after 48 hrs by sulforhodamine B assay; type: functional
# [24] = system: SN12C; assay: Cytotoxicity against human SN12C cells after 48 hrs by sulforhodamine B assay; type: functional
# [25] = system: CCRF-CEM; assay: Cytotoxicity against human CCRF-CEM cells after 48 hrs by sulforhodamine B assay; type: functional
# [26] = system: UO-31; assay: Cytotoxicity against human UO31 cells after 48 hrs by sulforhodamine B assay; type: functional; conditions: UO-31, 48 h
# [27] = system: MDA-MB-231; assay: Cytotoxicity against human MDA-MB-231/ATCC cells after 48 hrs by sulforhodamine B assay; type: functional; conditions: MDA-MB-231, 48 h
# [28] = system: OVCAR-4; assay: Cytotoxicity against human OVCAR4 cells after 48 hrs by sulforhodamine B assay; type: functional; conditions: OVCAR-4, 48 h
# [29] = system: EKVX; assay: Cytotoxicity against human EKVX cells after 48 hrs by sulforhodamine B assay; type: functional
# [30] = system: A549; assay: Cytotoxicity against human A549/ATCC cells after 48 hrs by sulforhodamine B assay; type: functional; conditions: A549, 48 h
# [31] = system: SK-MEL-28; assay: Cytotoxicity against human SK-MEL-28 cells after 48 hrs by sulforhodamine B assay; type: functional; conditions: SK-MEL-28, 48 h
# [32] = system: CAKI-1; assay: Cytotoxicity against human Caki1 cells after 48 hrs by sulforhodamine B assay; type: functional; conditions: CAKI-1, 48 h
# [33] = system: UACC-62; assay: Cytotoxicity against human UACC62 cells after 48 hrs by sulforhodamine B assay; type: functional; conditions: UACC-62, 48 h
# [34] = system: MDA-MB-468; assay: Cytotoxicity against human MDA-MB-468 cells after 48 hrs by sulforhodamine B assay; type: functional; conditions: MDA-MB-468, 48 h
# [35] = system: SF-268; assay: Cytotoxicity against human SF268 cells after 48 hrs by sulforhodamine B assay; type: functional; conditions: SF-268, 48 h
# [36] = system: NCI/ADR-RES; assay: Cytotoxicity against human NCI/ADR-RES cells after 48 hrs by sulforhodamine B assay; type: functional
# [37] = system: HL-60(TB); assay: Cytotoxicity against human HL-60(TB) cells after 48 hrs by sulforhodamine B assay; type: functional; conditions: HL-60, 48 h
# [38] = system: RXF 393; assay: Cytotoxicity against human RXF393 cells after 48 hrs by sulforhodamine B assay; type: functional; conditions: RXF 393, 48 h
# [39] = system: NCI-H460; assay: Cytotoxicity against human NCI-H460 cells after 48 hrs by sulforhodamine B assay; type: functional; conditions: NCI-H460, 48 h
# [40] = system: HCT-15; assay: Cytotoxicity against human HCT15 cells after 48 hrs by sulforhodamine B assay; type: functional; conditions: HCT-15, 48 h
SMILES,GI50 [1] [nM],IC50 [2] [nM],GI50 [3] [nM],GI50 [4] [nM],GI50 [5] [nM],GI50 [6] [nM],GI50 [7] [nM],GI50 [8] [nM],GI50 [9] [nM],GI50 [10] [nM],GI50 [11] [nM],GI50 [12] [nM],GI50 [13] [nM],GI50 [14] [nM],GI50 [15] [nM],GI50 [17] [nM],GI50 [18] [nM],GI50 [19] [nM],GI50 [20] [nM],GI50 [21] [nM],also measured
COc1ccc(C(=O)c2cc(OC)c(OC)c(OC)c2)cc1N,30,1500,33,57,–,–,–,–,–,–,–,–,–,–,–,–,–,–,–,–,–
COc1ccc(C(=O)c2cc(OC)c(OC)c(OC)c2)c(N)c1,–,400,42,–,23,36,–,–,–,–,–,–,–,–,–,–,–,–,–,–,–
COc1ccc(C(=O)c2cc(OC)c(OC)c(OC)c2)c(OC)c1N,33.1,10000,32.3,39,10.6,27.4,< 10000,19.9,20.2,22.1,–,–,–,–,–,–,–,–,–,–,–
COc1ccc(C(=O)c2cc(OC)c(OC)c(OC)c2)c(O)c1O [HYDROXYPHENSTATIN],–,800,–,–,–,144,–,120,–,–,–,–,–,–,–,–,–,–,–,–,–
COc1cc(C(=O)c2ccc3c(c2)oc(=O)n3S(C)(=O)=O)cc(OC)c1OC,–,> 100000,–,–,4430,3040,289,1610,1560,3110,2360,5770,2500,2310,2340,588,5110,1150,1360,5380,GI50 [16]: 6750 nM; GI50 [22]: 2840 nM; GI50 [23]: 3160 nM; GI50 [24]: 7790 nM; GI50 [25]: 3350 nM; GI50 [26]: 6810 nM; GI50 [27]: 4850 nM; GI50 [28]: 22300 nM; GI50 [29]: 4580 nM; GI50 [30]: 4680 nM; GI50 [31]: 11300 nM; GI50 [32]: 2640 nM; GI50 [33]: 5300 nM; GI50 [34]: 2820 nM; GI50 [35]: 7950 nM; GI50 [36]: 2030 nM; GI50 [37]: 2520 nM; GI50 [38]: 4630 nM; GI50 [39]: 2640 nM; GI50 [40]: 2000 nM
COc1ccc(C(=O)c2cc(OC)c(OC)c(OC)c2)c(OC)c1NC(C)=O,3530,> 50000,4330,4620,9600,292,–,293,3300,85.5,–,–,–,–,–,–,–,–,–,–,–
COc1cc(C(=O)c2ccc(OC)c(O)c2OC)cc(OC)c1O,–,14900,–,–,1010,818,282,1400,363,1700,611,4920,4830,1410,290,153,100000,409,455,4990,GI50 [16]: 2890 nM; GI50 [22]: 912 nM; GI50 [23]: 358 nM; GI50 [24]: 13700 nM; GI50 [25]: 896 nM; GI50 [26]: 16600 nM; GI50 [27]: 2160 nM; GI50 [28]: 100000 nM; GI50 [29]: 4760 nM; GI50 [30]: 3470 nM; GI50 [31]: 100000 nM; GI50 [32]: 1900 nM; GI50 [33]: 5010 nM; GI50 [34]: 864 nM; GI50 [35]: 4250 nM; GI50 [36]: 515 nM; GI50 [37]: 364 nM; GI50 [38]: 755 nM; GI50 [39]: 1970 nM; GI50 [40]: 611 nM
COc1ccc(/C=C/c2cc(OC)c(OC)c(OC)c2)c(O)c1O,–,1900,–,–,–,512,–,–,–,–,–,–,–,–,–,–,–,–,–,–,–
COc1ccc(C(=O)c2cc(OC)c(O)c(OC)c2)cc1OC,–,> 100000,–,–,433,4490,273,2080,2330,3360,2960,12900,14200,2500,3640,666,5290,1090,902,3440,GI50 [22]: 2200 nM; GI50 [23]: 4920 nM; GI50 [24]: 6680 nM; GI50 [25]: 4050 nM; GI50 [26]: 2160 nM; GI50 [27]: 4790 nM; GI50 [28]: > 100000 nM; GI50 [29]: > 100000 nM; GI50 [30]: 59100 nM; GI50 [31]: 9460 nM; GI50 [32]: 3010 nM; GI50 [33]: 8410 nM; GI50 [34]: 1970 nM; GI50 [36]: 854 nM; GI50 [37]: 1250 nM; GI50 [38]: 1880 nM; GI50 [39]: 3440 nM; GI50 [40]: 2070 nM
